Our source for the Activity, inhibition in vivo and UI values is ChEMBL document CHEMBL1926598, “Synthesis, anti-inflammatory activity and ulcerogenic liability of novel nitric oxide donating/chalcone hybrids” (Bioorg Med Chem, 2012).

Data set [1] can be described thus: Induction of nitric oxide release at 0.1 mM after 1 hr in phosphate buffer at pH 7.4 by Griess assay. The settings on record: pH 7.4, 1 h, 100 µM. The format is physicochemical. Summed up:
(§1)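 Compound at a final 10^-4 M with 0.5 mM N-acetylcysteine in phosphate buffer pH 7.4 at 37 °C. Reaction mixture treated with Griess reagent (sulfanilamide, N-naphthylethylenediamine, phosphoric acid), 10 min at room temperature, absorbance read at 546 nm. Sodium nitrite standards (10–80 nmol/mL) used for calibration. NO reported as mol/mol, n = 4 reaction mixtures.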

Data set [2] can be described thus: Induction of nitric oxide release at 0.1 mM after 2 hrs in phosphate buffer at pH 7.4 by Griess assay. Format: physicochemical. The conditions noted are these: pH 7.4, 2 h, 100 µM. In short, it runs like this: as §1
Data set [3] is described as follows: Induction of nitric oxide release at 0.1 mM after 3 hrs in phosphate buffer at pH 7.4 by Griess assay. The format is physicochemical. The conditions noted are these: pH 7.4, 3 h, 100 µM. In short, it runs like this: as §1
A short description of data set [4]: Induction of nitric oxide release at 0.1 mM after 4 hrs in phosphate buffer at pH 7.4 by Griess assay. Format: physicochemical. The conditions noted are these: pH 7.4, 4 h, 100 µM. In short, it runs like this: as §1
Data set [5] is described as follows: Induction of nitric oxide release at 0.1 mM after 5 hrs in phosphate buffer at pH 7.4 by Griess assay. The format is physicochemical. The settings on record: pH 7.4, 5 h, 100 µM. Summed up: as §1
Data set [6] is described as follows: Induction of nitric oxide release at 0.1 mM after 6 hrs in phosphate buffer at pH 7.4 by Griess assay. The format is physicochemical. The settings on record: pH 7.4, 6 h, 100 µM. In short, it runs like this: as §1
Data set [7] in a line: Induction of nitric oxide release at 0.1 mM in 0.1 N HCl buffer at pH 1.0 by Griess assay. The format is physicochemical. The conditions noted are these: pH 1, 100 µM. Summed up: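 Griess procedure as at neutral pH, but in 0.1 N HCl pH 1 in place of phosphate buffer. Compound at a final 10^-4 M with N-acetylcysteine, 37 °C. Absorbance read at 546 nm against sodium nitrite standards (10–80 nmol/mL). Release expressed relative to a theoretical 1 mol NO/mol compound.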

Data set [8] concerns Rattus norvegicus. Nature of the data set: Antiinflammatory activity in albino rat assessed as inhibition of carrageenan-induced paw edema at 100 mg/kg, po administered 30 mins prior to challenge measured after 1 hr relative to untreated control. Format: functional. Summed up:
(§2)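 Adult male albino rats (120–140 g), groups of four, fasted 24 h with water allowed. Test compound suspended in 0.5% w/v CMC in water, given orally at 100 mg/kg; controls received CMC alone. After 30 min, 0.1 mL of 1% carrageenan in saline injected subplantar into right hind paw, saline into left. Paw thickness measured by caliper; % inhibition = [(VR−VL)control − (VR−VL)treated]/(VR−VL)control ×100; one-way ANOVA versus control.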

For data set [9], the system named is Rattus norvegicus. Nature of the data set: Antiinflammatory activity in albino rat assessed as inhibition of carrageenan-induced paw edema at 100 mg/kg, po administered 30 mins prior to challenge measured after 2 hrs relative to untreated control. The format is functional. Summed up:
as §2

Data set [10] relates to Rattus norvegicus. The experiment in a line: Antiinflammatory activity in albino rat assessed as inhibition of carrageenan-induced paw edema at 100 mg/kg, po administered 30 mins prior to challenge measured after 3 hrs relative to untreated control. The format is functional. Summed up: as §2
For data set [11], the system named is Rattus norvegicus. The experiment in a line: Antiinflammatory activity in albino rat assessed as inhibition of carrageenan-induced paw edema at 100 mg/kg, po administered 30 mins prior to challenge measured after 4 hrs relative to untreated control. The format is functional. Summed up: as §2
Data set [12] concerns Rattus norvegicus. The experiment in a line: Antiinflammatory activity in albino rat assessed as inhibition of carrageenan-induced paw edema at 100 mg/kg, po administered 30 mins prior to challenge measured after 5 hrs relative to untreated control. Format: functional. Summed up:
as §2

For data set [13], the system named is Rattus norvegicus. Nature of the data set: Antiinflammatory activity in albino rat assessed as inhibition of carrageenan-induced paw edema at 100 mg/kg, po administered 30 mins prior to challenge measured after 3 hrs relative to indomethacin. The format is functional. Also noted: scale not given: the % may be the effect or the level left. In short, it runs like this:
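Carrageenan paw edema in male albino rats (120–140 g, n = 4, fasted 24 h), compound 100 mg/kg po in 0.5% CMC 30 min before subplantar 1% carrageenan (0.1 mL). Percent edema inhibition at the stated hour from right minus left paw thickness versus the CMC control, then expressed as a percentage of the indomethacin (100 mg/kg) response at the same time.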

Data set [14] has as its system Rattus norvegicus. Nature of the data set: Gastric toxicity in albino rat assessed as ulcer index at 100 mg/kg, po after 5 hrs. Format: organism-based. More on the design: dose 100 mg/kg, route oral. The conditions noted are these: in vivo. Summed up:
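Rats dosed orally at 100 mg/kg in 0.5% CMC (n = 4). Stomach lesions counted and graded by area: level I <1 mm², II 1–3 mm², III >3 mm². Ulcer index = 1×(level I count) + 2×(level II) + 3×(level III). Mean ± SEM; one-way ANOVA versus control.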

Regarding `COc1ccc(/C=C/C(=O)c2ccc(NC(=O)CO[N+](=O)[O-])cc2)cc1`, the Activity in data set [1] is listed as 0.27 mol/mol; in data set [2], 0.31 mol/mol; in data set [3], 0.48 mol/mol; in data set [4] it was 0.66 mol/mol; in data set [5], 0.68 mol/mol; in [6] it was 0.59 mol/mol. In addition, the Activity entry in [7] was “Not Active”; in the data set on Rattus norvegicus [13], 69%. The inhibition in vivo at 100 mg/kg was 33% in the data set on Rattus norvegicus [8]; 49% in the data set on Rattus norvegicus [9]; 53% in the data set with Rattus norvegicus [10]; 51% in the data set with Rattus norvegicus [11]; 46% in the data set on Rattus norvegicus [12]. In addition, in the data set with Rattus norvegicus [14], the UI is 5.8.

For `O=C(CO[N+](=O)[O-])Nc1ccc(C(=O)/C=C/c2ccc3c(c2)OCO3)cc1`, the Activity is 0.39 mol/mol in data set [1]; 0.45 mol/mol in data set [2]; 0.6 mol/mol in [3]; 0.64 mol/mol in data set [4]; 0.73 mol/mol in data set [5]; 0.67 mol/mol in data set [6]. In addition, the Activity result in data set [7] is reported as “Not Active”; in the data set with Rattus norvegicus [13], 79%. Further, the inhibition in vivo at 100 mg/kg in the data set with Rattus norvegicus [8] amounted to 38%; in the data set with Rattus norvegicus [9], 45%; in the data set on Rattus norvegicus [10], 61%; with Rattus norvegicus [11], 55%; with Rattus norvegicus [12], 54%. Further, the UI in the data set with Rattus norvegicus [14] came out at 3.

As for `O=C(CO[N+](=O)[O-])Nc1ccc(C(=O)/C=C/c2ccco2)cc1`, the Activity came out at 0.15 mol/mol in [1]; 0.28 mol/mol in data set [2]; 0.37 mol/mol in data set [3]; 0.59 mol/mol in data set [4]; 0.63 mol/mol in data set [5]; 0.59 mol/mol in data set [6]. Further, the figures for the Activity result (in data set [7]; in the data set with Rattus norvegicus [13]) were “Not Active” and 61%, respectively. The inhibition in vivo at 100 mg/kg with Rattus norvegicus [8] was determined as 34%; in the data set on Rattus norvegicus [9], 36%; in the data set with Rattus norvegicus [10], 48%; with Rattus norvegicus [11] it was 40%; in the data set on Rattus norvegicus [12] it was 39%. For the same molecule, the UI in the data set with Rattus norvegicus [14] stood at 7.

`COc1ccc(/C=C/C(=O)c2ccc(NC(=O)C(C)O[N+](=O)[O-])cc2)cc1` (stereo unspecified): the Activity in data set [1] was 0.11 mol/mol; in data set [2] it was 0.12 mol/mol; in data set [3], 0.37 mol/mol; in [4] it was 0.17 mol/mol; in [5], 0.15 mol/mol; in data set [6], 0.14 mol/mol. In addition, the Activity entry in data set [7] is “Not Active”; in the data set with Rattus norvegicus [13], 65%. The inhibition in vivo at 100 mg/kg was found to be 43% in the data set on Rattus norvegicus [8]; 46% in the data set on Rattus norvegicus [9]; 50% in the data set with Rattus norvegicus [10]; 43% in the data set on Rattus norvegicus [11]; 35% with Rattus norvegicus [12]. For the same molecule, in the data set on Rattus norvegicus [14], the UI is 8.

As to `CC(O[N+](=O)[O-])C(=O)Nc1ccc(C(=O)/C=C/c2ccc3c(c2)OCO3)cc1` (stereo unspecified), the Activity is on record as 0.1 mol/mol in [1]; 0.14 mol/mol in [2]; 0.4 mol/mol in data set [3]; 0.28 mol/mol in data set [4]; 0.15 mol/mol in data set [5]; 0.12 mol/mol in data set [6]. The Activity entry in data set [7] is “Not Active”; in the data set on Rattus norvegicus [13], 77%. The inhibition in vivo at 100 mg/kg amounted to 45% in the data set on Rattus norvegicus [8]; 40% in the data set on Rattus norvegicus [9]; 59% in the data set on Rattus norvegicus [10]; 54% in the data set with Rattus norvegicus [11]; 53% with Rattus norvegicus [12]. Moreover, in the data set with Rattus norvegicus [14], the UI is 4.

`CC(O[N+](=O)[O-])C(=O)Nc1ccc(C(=O)/C=C/c2ccco2)cc1` (stereo unspecified): the Activity in [1] is 0.09 mol/mol; in data set [2] it was 0.11 mol/mol; in data set [3] it was 0.38 mol/mol; in data set [4] it was 0.13 mol/mol; in data set [5] it was 0.11 mol/mol; in data set [6] it was 0.09 mol/mol. In addition, the Activity entry in [7] is “Not Active”; in the data set on Rattus norvegicus [13], 69%. The inhibition in vivo at 100 mg/kg in the data set on Rattus norvegicus [8] is 41%; with Rattus norvegicus [9], 48%; in the data set on Rattus norvegicus [10], 54%; in the data set on Rattus norvegicus [11] it was 49%; with Rattus norvegicus [12], 49%. Also, the UI in the data set with Rattus norvegicus [14] is 5.7.

Regarding `C/C(=N/O)c1ccc(OCC(=O)Nc2ccc(C(=O)/C=C/c3ccc(Cl)cc3)cc2)cc1`, the Activity is on record as 0.13 mol/mol in data set [1]; 0.19 mol/mol in data set [2]; 0.22 mol/mol in [3]; 0.41 mol/mol in data set [4]; 0.37 mol/mol in data set [5]; 0.36 mol/mol in [6]. Also, the values for the Activity entry (in [7]; in the data set with Rattus norvegicus [13]) were “Not Active” and 85%, respectively. For the same molecule, the inhibition in vivo at 100 mg/kg in the data set on Rattus norvegicus [8] was found to be 39%; with Rattus norvegicus [9] it was 54%; in the data set with Rattus norvegicus [10], 66%; in the data set with Rattus norvegicus [11], 55%; with Rattus norvegicus [12], 49%. For the same molecule, in the data set with Rattus norvegicus [14], the UI was found to be 2.2.

As for `COc1ccc(/C=C/C(=O)c2ccc(NC(=O)COc3ccc(/C(C)=N\O)cc3)cc2)cc1`, the Activity is on record as 0.11 mol/mol in data set [1]; 0.12 mol/mol in [2]; 0.14 mol/mol in data set [3]; 0.3 mol/mol in data set [4]; 0.16 mol/mol in data set [5]; 0.15 mol/mol in [6]. The results for the Activity result (in data set [7]; in the data set with Rattus norvegicus [13]) were “Not Active” and 59%, respectively. Further, the inhibition in vivo at 100 mg/kg with Rattus norvegicus [8] is 33%; in the data set with Rattus norvegicus [9], 41%; in the data set on Rattus norvegicus [10] it was 46%; in the data set with Rattus norvegicus [11] it was 42%; in the data set on Rattus norvegicus [12] it was 37%. Moreover, the UI in the data set with Rattus norvegicus [14] is listed as 5.

`C/C(=N/O)c1ccc(OCC(=O)Nc2ccc(C(=O)/C=C/c3ccc4c(c3)OCO4)cc2)cc1`: the Activity in data set [1] turned out to be 0.14 mol/mol; in data set [2] it was 0.16 mol/mol; in [3], 0.25 mol/mol; in [4] it was 0.31 mol/mol; in data set [5], 0.26 mol/mol; in data set [6] it was 0.24 mol/mol. In addition, the Activity entry in [7] is “Not Active”; in the data set on Rattus norvegicus [13], 77%. Also, the inhibition in vivo at 100 mg/kg came to 40% with Rattus norvegicus [8]; 49% with Rattus norvegicus [9]; 59% with Rattus norvegicus [10]; 52% with Rattus norvegicus [11]; 44% in the data set with Rattus norvegicus [12]. The UI in the data set on Rattus norvegicus [14] was 4.
